Test [1] can be described thus: reduced viability of SK-BR-3 breast cancer cells – cell-based, 24 h, human, pilot screen (AID 572;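 active = viability at or below 10% of carrier control in both of two separate runs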;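 note: compound exposure lasted between 18 and 24 h rather than exactly 24 h; 100% = carrier-treated control wells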). Conditions: SK-BR-3 viability, CellTiter-Glo luminescence, at 10 µM, stronger effect = lower value. A general note: In ATP-based viability assays light output follows the ATP content of the culture.
Test [2] can be described thus: HUVEC growth inhibition – cell-based, human, primary screen (AID 575;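 active = viability at or below 30% in both replicate assays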;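 note: 100% = median of untreated cell wells with 0.1% DMSO on each plate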). To be noted: HUVEC proliferation, CellTiter-Glo luminescence, 72 h; at 10 µM; stronger effect = lower value. In outline: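 System: primary human umbilical vein endothelial cells; Quantity: 1250 endothelial cells in each well; Buffer or medium: supplemented EBM, 2% fetal bovine serum; Doses: one dose, 10 µM final, 0.1% DMSO; Incubation: 72 h compound incubation; Technique: ATP-based CellTiter-Glo luminescent read; Evaluation: percent of median DMSO-control luminescence; Controls: vehicle and MePR control wells.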

The nature of test [3]: H69AR cell proliferation blockers – human, duplicate replicates, primary screen (AID 580;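 active = viability at or under a set limit in both replicates, limit being median viability minus 3 SD, cut at about 48% in these data, passing the limit was not always enough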;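 note: 100% = mean luminescence of untreated wells and 0% = no signal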). Conditions: H69AR lung tumor cells viability, ATP luminescence, 72 h; at 10 µM; stronger effect = lower value.
A short description of test [4]: MRP1 drug-resistance reversers in H69AR cells – cell-based, doxorubicin co-treatment, pilot screen (AID 601). To be noted: CellTiter-Glo, 72 h, at 10 µM; for differential viability (reversal): stronger effect = higher value.
A short description of test [5]: yeast transport mutant growth inhibition pilot in 384-well plates, post-Golgi transport modulator project (AID 636; in the data active = inhibition above about 31%). To be noted: absorbance 615 nm, about 18 h, stronger effect = higher value.
Test [6] in a line: growth suppression of yeast trafficking mutant, preliminary HTS, modulators of trafficking downstream of Golgi apparatus project, 1536-format plate, OD 615 nm (AID 637; in the data active = inhibition above about 30%). Conditions: yeast transport mutant growth, absorbance 615 nm, 18 h; stronger effect = higher value.
Where [7] appears, read: H69AR cells + 2 uM doxorubicin, measured here: viability with 2 uM doxorubicin, stronger effect = lower value.
Setting [8] is: H69AR cells, compound alone cytotoxicity.

Active and inactive are the calls of the source.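 Rule for the calls, unless noted: active = viability loss from added drug above about 55%, and viability with drug at most 40%, in both replicates (limit read from the data, passing the limit was not always enough); inconclusive = both conditions met in only one replicate; inactive = neither replicate meets both conditions.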

As for `O=C(Nc1nnc(SCC(=O)N2CCCCC2)s1)C1CCCCC1`, the viability is 81% (inactive) in test [1]; 103% (inactive) in test [2]; 101% (inactive) in test [3]; 88.8% in test [4] (setting [7]); 101% in test [4] (setting [8]). In addition, the differential viability (reversal) in test [4] (H69AR cells + 2 uM doxorubicin) was 12.6% (inactive). Besides, the inhibition in test [5] is -2.13% (inactive); in test [6], 0.73% (inactive).

For the molecule `Cc1c(NC(=O)CCc2ccc(S(=O)(=O)N3CCOCC3)cc2)c(=O)n(-c2ccccc2)n1C`, the viability in test [1] is 93% (inactive); in test [2], 109% (inactive); in test [3], 100% (inactive); in test [4] (setting [7]), 89.8%; in test [4] (setting [8]), 100%. For the same molecule, the differential viability (reversal) in test [4] (H69AR cells + 2 uM doxorubicin) is 10.3% (inactive). Besides, the inhibition is -3.77% (inactive) in test [5] and -8.2% (inactive) in test [6].

For the molecule `CN1CCN(C2=Nc3ccccc3Oc3ccc(Cl)cc32)CC1`, the viability in test [1] was 80% (inactive); in test [2], 59.7% (inactive); in test [3] it was 73.6% (inactive); in test [4] (setting [7]) it was 25.3%; in test [4] (setting [8]), 73.6%. In test [4] (H69AR cells + 2 uM doxorubicin), the differential viability (reversal) is 48.3% (inactive). In addition, the results for the inhibition in test [5] and in test [6] were -3.38% (inactive) and -1.83% (inactive), respectively.

On to `CC(C)Oc1ccc2c(=O)c(-c3ccccc3)coc2c1`, for which the viability in test [1] is 121% (inactive); in test [2], 87% (inactive); in test [3], 89.7% (inactive); in test [4] (setting [7]), 82.8%; in test [4] (setting [8]), 89.7%. Besides, the differential viability (reversal) in test [4] (H69AR cells + 2 uM doxorubicin) is 6.81% (inactive). The inhibition in test [5] was -1.04% (inactive); in test [6], -0.17% (inactive).

Take `Cc1nnc(SCCn2c(Br)nc3c2c(=O)n(C)c(=O)n3C)s1`: the viability is 95% (inactive) in test [1]; 106% (inactive) in test [2]; 98.2% (inactive) in test [3]; 97.5% in test [4] (setting [7]); 98.2% in test [4] (setting [8]). Also, the differential viability (reversal) in test [4] (H69AR cells + 2 uM doxorubicin) is 0.705% (inactive). For the same molecule, the inhibition in test [5] is -1.76% (inactive); in test [6], -5.09% (inactive).

As to `CCOC(=O)c1cc2c(=O)n3cccc(C)c3nc2n(CC2CCCO2)c1=NC(C)=O` (stereo not given), the viability was 94% (inactive) in test [1]; 109% (inactive) in test [2]; 81.3% (inactive) in test [3]; 19.6% in test [4] (setting [7]); 81.3% in test [4] (setting [8]). Further, the differential viability (reversal) in test [4] (H69AR cells + 2 uM doxorubicin) is 61.6% (active). Besides, the inhibition in test [5] is -5.14% (inactive); in test [6], 0.91% (inactive).

With `CCOc1ccc(S(=O)(=O)N(C)C)cc1-c1nc2c(C(C)(C)C)nn(C)c2c(=O)[nH]1`, the viability in test [1] is 99% (inactive); in test [2] it was 103% (inactive); in test [3] it was 78.9% (inactive); in test [4] (setting [7]), 78.1%; in test [4] (setting [8]), 78.9%. The differential viability (reversal) in test [4] (H69AR cells + 2 uM doxorubicin) is 0.77% (inactive). Further, the figures for the inhibition in test [5] and in test [6] were -2.03% (inactive) and -3.09% (inactive), respectively.

`COc1ccc(/C=N/n2c(SC)nnc2-c2ccccc2)cc1C`: the viability is 116% (inactive) in test [1]; 75.5% (inactive) in test [2]; 20.7% (active) in test [3]; 78.8% in test [4] (setting [7]); 20.7% in test [4] (setting [8]). Further, in test [4] (H69AR cells + 2 uM doxorubicin), the differential viability (reversal) is -58.1% (inactive). Also, the inhibition is 0.93% (inactive) in test [5] and 9.27% (inactive) in test [6].

On to `CC(=O)[C@@]1(O)CC[C@H]2[C@@H]3C[C@H](C)C4=CC(=O)C=C[C@]4(C)[C@@]3(F)[C@@H](O)C[C@@]21C`, for which the viability in test [1] is 100% (inactive); in test [2] it was 92.3% (inactive); in test [3], 93.2% (inactive); in test [4] (setting [7]), 103%; in test [4] (setting [8]) it was 93.2%. The differential viability (reversal) in test [4] (H69AR cells + 2 uM doxorubicin) is -9.97% (inactive). For the same molecule, the inhibition in test [5] was -0.91% (inactive); in test [6] it was 7.83% (inactive).

In the case of `CNC(=O)CSc1nc2c(c(=O)n(C)c(=O)n2C)n1Cc1ccc(C)cc1`, the viability in test [1] was 100% (inactive); in test [2] it was 92.4% (inactive); in test [3] it was 96.2% (inactive); in test [4] (setting [7]), 79.9%; in test [4] (setting [8]) it was 96.2%. The differential viability (reversal) in test [4] (H69AR cells + 2 uM doxorubicin) was 16.2% (inactive). For the same molecule, the inhibition in test [5] was -2% (inactive); in test [6], -7.45% (inactive).

`CCN1CCN(c2nc3c(c(=O)n(C)c(=O)n3C)n2Cc2cccc3ccccc23)CC1`: the viability in test [1] was 87% (inactive); in test [2] it was 104% (inactive); in test [3] it was 87.7% (inactive); in test [4] (setting [7]), 84.4%; in test [4] (setting [8]), 87.7%. Further, the differential viability (reversal) in test [4] (H69AR cells + 2 uM doxorubicin) is 3.33% (inactive). The inhibition in test [5] is -6.58% (inactive); in test [6], 0.91% (inactive).

On to `CCOc1ccccc1CN(Cc1ccco1)S(=O)(=O)c1ccc(-n2cnnn2)c(OC)c1`, for which the viability was 82.5% (inactive) in test [1]; 54.7% (inactive) in test [2]; 6.69% (active) in test [3]; 74.1% in test [4] (setting [7]); 6.69% in test [4] (setting [8]). For the same molecule, in test [4] (H69AR cells + 2 uM doxorubicin), the differential viability (reversal) was -67.4% (inactive). The inhibition in test [5] was -3.7% (inactive); in test [6], -2.06% (inactive).

As to `CCOc1ccc2c(c1)c1nnc(SCC(=O)N3CCC(C)CC3)nc1n2C`, the viability in test [1] is 84% (inactive); in test [2], 70.9% (inactive); in test [3] it was 95.8% (inactive); in test [4] (setting [7]), 87.3%; in test [4] (setting [8]), 95.8%. Besides, in test [4] (H69AR cells + 2 uM doxorubicin), the differential viability (reversal) was 8.51% (inactive). For the same molecule, the inhibition in test [5] is -3.78% (inactive); in test [6], -1.45% (inactive).

With `CCN(CCCNC(=O)COc1cc(=O)n(CC)c2ccccc12)c1ccccc1`, the viability in test [1] is 86% (inactive); in test [2], 56.9% (inactive); in test [3], 74.7% (inactive); in test [4] (setting [7]) it was 68.9%; in test [4] (setting [8]), 74.7%. Also, the differential viability (reversal) in test [4] (H69AR cells + 2 uM doxorubicin) is 5.79% (inactive). For the same molecule, the inhibition was -5.32% (inactive) in test [5] and -4.75% (inactive) in test [6].

In the case of `CCC(C(=O)N1CCc2cc(OC)c(OC)cc2C1)c1ccccc1` (stereo not given), the viability in test [1] is 99% (inactive); in test [2] it was 109% (inactive); in test [3], 94.5% (inactive); in test [4] (setting [7]), 92%; in test [4] (setting [8]), 94.5%. For the same molecule, the differential viability (reversal) in test [4] (H69AR cells + 2 uM doxorubicin) is 2.46% (inactive). Moreover, the inhibition was -4.52% (inactive) in test [5] and -11.9% (inactive) in test [6].

What is called viability is a read-out of living cells in per cent, often relative to untreated cells. The inhibition is the relative decrease from the control value, in per cent.

The values above are taken from PubChem BioAssay.
